Reference: PMC8341669 (RSC Chemical Biology, 2021)

Assay: CD spectrum / MD helical content of the peptide in the free state
Type: physicochemical
Conditions: CD in H2O at 200 μM and MD simulations
Summary of the method: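 Peptide dissolved in HPLC-grade water at 200 μM and CD spectra recorded on a spectropolarimeter. Free peptide in solution MD: steepest-descent minimisation, 1 ns NVT (300 K, V-rescale) and 1 ns NPT (1 bar, Parrinello–Rahman) equilibration with heavy-atom restraints stepped off, then four 200 ns NPT production runs per peptide; PME electrostatics, 10 Å van der Waals cut-off, LINCS constraints.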

α-helical content in the free state: lower α-helical content
Sequence: RIRREEYLKAIQ [Linear]
